Measurements as given in ChEMBL document CHEMBL5696442, “Discovery of type II inhibitors of TGFβ-activated kinase 1 (TAK1) and mitogen-activated protein kinase kinase kinase kinase 2 (MAP4K2)” (J Med Chem, 2015).
Activity calls are given as the source filed them. The calls are words filed in the database; no cut-off is given here.

Legend:
[1] = target: Serine/threonine-protein kinase WNK3 (Homo sapiens) (UniProt Q9BYP7); test: Inhibition of Wnk3 Lys2 labeling site in human A-375 cells at 5 uM by KiNativ Profiling analysis relative to control; type: cell-based
[2] = target: Cyclin-dependent kinase 6 (Homo sapiens) (UniProt Q00534); test: Inhibition of CDK6 Lys2 labeling site in human A-375 cells at 0.5 uM by KiNativ Profiling analysis relative to control; type: cell-based
In short: (§1)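 Live A375 melanoma cells were treated with compound at 5 or 0.5 μM. The cells were then lysed, and the lysates were labeled with a lysine-reactive ATP or ADP-biotin acyl probe (KiNativ). Inhibition is the compound's protection of each kinase labeling-site peptide from probe labeling, relative to untreated control.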

[3] = target: Focal adhesion kinase 1 (Homo sapiens) (UniProt Q05397); test: Inhibition of FAK Lys1 labeling site in human A-375 cells at 0.05 uM by KiNativ Profiling analysis relative to control; type: cell-based
[4] = target: Cyclin-dependent kinase 11B (Homo sapiens) (UniProt P21127); test: Inhibition of PITSLRE Lys2 labeling site in human A-375 cells at 5 uM by KiNativ Profiling analysis relative to control; type: cell-based
[5] = target: T1, Mitogen-activated protein kinase kinase kinase 2 (Homo sapiens) (UniProt Q9Y2U5); test: Inhibition of MAP3K2 Lys1 labeling site harbouring VYLCYDVDTGRELAVKQVQFDPDSPETSKEVNALECEIQLLK in human A-375 cells at 0.5 uM by KiNativ Profiling analysis relative to control; type: cell-based
T1 sequence (whole entry): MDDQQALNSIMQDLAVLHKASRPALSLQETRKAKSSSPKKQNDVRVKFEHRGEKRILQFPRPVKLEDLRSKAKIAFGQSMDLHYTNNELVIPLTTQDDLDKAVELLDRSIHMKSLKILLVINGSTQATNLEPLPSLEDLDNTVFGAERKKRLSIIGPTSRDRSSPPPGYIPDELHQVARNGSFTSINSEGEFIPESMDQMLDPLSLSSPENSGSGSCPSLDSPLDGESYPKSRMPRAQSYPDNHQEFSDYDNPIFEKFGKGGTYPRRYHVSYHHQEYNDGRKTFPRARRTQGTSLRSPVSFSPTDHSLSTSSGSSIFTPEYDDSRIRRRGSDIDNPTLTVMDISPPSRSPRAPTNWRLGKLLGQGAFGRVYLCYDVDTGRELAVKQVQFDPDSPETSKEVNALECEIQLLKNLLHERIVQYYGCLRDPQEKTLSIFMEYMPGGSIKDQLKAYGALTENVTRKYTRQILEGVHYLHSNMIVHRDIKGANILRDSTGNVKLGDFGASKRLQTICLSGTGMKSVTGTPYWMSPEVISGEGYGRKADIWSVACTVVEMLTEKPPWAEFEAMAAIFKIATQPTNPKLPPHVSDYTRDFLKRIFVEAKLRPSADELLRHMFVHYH

[6] = target: Serine/threonine-protein kinase Nek6 (Homo sapiens) (UniProt Q9HC98); test: Inhibition of NEK6 Lys2 labeling site in human A-375 cells at 0.5 uM by KiNativ Profiling analysis relative to control; type: cell-based
[7] = target: T2, Serine/threonine-protein kinase TBK1 (Homo sapiens) (UniProt Q9UHD2); test: Inhibition of TBK1 Lys1 labeling site in human A-375 cells at 0.05 uM by KiNativ Profiling analysis relative to control; type: cell-based
T2 sequence (whole entry): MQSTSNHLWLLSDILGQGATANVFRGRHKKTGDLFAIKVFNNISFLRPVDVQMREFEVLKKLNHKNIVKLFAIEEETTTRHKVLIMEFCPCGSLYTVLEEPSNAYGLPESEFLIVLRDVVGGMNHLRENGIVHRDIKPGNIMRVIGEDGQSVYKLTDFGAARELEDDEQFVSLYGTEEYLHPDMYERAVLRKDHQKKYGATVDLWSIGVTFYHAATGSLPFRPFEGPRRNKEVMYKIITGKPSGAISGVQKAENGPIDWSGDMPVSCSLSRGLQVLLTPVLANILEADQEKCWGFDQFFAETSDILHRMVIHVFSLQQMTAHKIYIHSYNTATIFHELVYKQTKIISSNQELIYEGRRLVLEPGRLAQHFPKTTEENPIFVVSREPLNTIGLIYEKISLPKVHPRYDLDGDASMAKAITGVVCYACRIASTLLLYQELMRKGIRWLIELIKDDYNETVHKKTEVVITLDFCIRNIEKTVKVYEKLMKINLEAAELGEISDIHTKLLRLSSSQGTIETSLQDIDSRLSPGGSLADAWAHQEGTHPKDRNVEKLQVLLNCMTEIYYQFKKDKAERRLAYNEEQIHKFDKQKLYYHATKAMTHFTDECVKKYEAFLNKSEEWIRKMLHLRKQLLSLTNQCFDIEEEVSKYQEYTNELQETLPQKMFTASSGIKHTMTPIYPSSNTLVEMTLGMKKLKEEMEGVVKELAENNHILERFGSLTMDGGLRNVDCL

[8] = target: T3, Serine/threonine-protein kinase Chk1 (Homo sapiens) (UniProt O14757); test: Inhibition of CHK1 Lys2 labeling site harbouring DIKPENLLLDER in human A-375 cells at 5 uM by KiNativ Profiling analysis relative to control; type: cell-based; in short: as §1
T3 sequence (whole entry): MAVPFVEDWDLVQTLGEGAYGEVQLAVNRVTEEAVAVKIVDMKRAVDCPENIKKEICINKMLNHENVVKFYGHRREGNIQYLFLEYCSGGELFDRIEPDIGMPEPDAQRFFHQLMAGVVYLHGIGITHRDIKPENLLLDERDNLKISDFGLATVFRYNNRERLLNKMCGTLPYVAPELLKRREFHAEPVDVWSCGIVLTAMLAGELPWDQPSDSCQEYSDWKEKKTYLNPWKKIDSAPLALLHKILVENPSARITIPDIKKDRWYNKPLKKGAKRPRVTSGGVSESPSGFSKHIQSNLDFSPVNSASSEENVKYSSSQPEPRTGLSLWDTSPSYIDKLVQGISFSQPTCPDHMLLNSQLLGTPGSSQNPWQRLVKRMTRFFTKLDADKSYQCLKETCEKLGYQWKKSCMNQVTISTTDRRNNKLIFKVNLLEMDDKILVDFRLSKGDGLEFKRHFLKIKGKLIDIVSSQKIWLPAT

[9] = target: Mitogen-activated protein kinase 10 (Homo sapiens, UniProt P53779); test: Inhibition of JNK3 Lys2 labeling site in human A-375 cells at 5 uM by KiNativ Profiling analysis relative to control; type: cell-based
[10] = target: T1, Mitogen-activated protein kinase kinase kinase 2 (Homo sapiens); test: Inhibition of MAP3K2 Lys1 labeling site harbouring ELAVKQVQFDPDSPETSKEVNALECEIQLLK in human A-375 cells at 0.05 uM by KiNativ Profiling analysis relative to control; type: cell-based
[11] = tested on: GEN2.2; test: Inhibition of CL097 induced IKKalpha/beta phosphorylation level in human GEN2.2 cells at 1 uM preincubated with compound for 1 hr followed by CL097 stimulation and measured after 30 mins by Western blot analysis; type: functional, cell-based

Chain of Mitogen-activated protein kinase 10 (P53779 whole entry): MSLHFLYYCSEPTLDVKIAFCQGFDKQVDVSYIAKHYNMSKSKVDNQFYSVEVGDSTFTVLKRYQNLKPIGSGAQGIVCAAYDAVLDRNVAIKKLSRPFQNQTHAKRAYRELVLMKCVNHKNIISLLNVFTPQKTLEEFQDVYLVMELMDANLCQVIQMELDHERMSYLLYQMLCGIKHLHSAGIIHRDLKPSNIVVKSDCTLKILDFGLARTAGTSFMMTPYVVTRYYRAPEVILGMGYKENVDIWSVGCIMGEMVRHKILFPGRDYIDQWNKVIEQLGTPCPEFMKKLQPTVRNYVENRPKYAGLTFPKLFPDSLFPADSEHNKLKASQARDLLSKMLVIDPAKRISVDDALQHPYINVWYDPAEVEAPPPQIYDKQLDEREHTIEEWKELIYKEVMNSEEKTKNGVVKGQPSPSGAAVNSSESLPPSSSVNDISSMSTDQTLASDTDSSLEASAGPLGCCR
Chain of Serine/threonine-protein kinase Nek6 (Homo sapiens) (Q9HC98 whole entry): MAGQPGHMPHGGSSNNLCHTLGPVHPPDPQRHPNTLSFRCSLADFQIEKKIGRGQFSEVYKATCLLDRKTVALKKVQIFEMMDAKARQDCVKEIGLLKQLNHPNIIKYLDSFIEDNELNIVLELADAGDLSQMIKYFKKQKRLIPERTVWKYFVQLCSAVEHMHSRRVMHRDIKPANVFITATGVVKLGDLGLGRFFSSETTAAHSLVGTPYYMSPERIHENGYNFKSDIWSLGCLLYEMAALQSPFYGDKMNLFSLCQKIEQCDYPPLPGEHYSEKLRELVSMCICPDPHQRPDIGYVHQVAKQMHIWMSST
Chain of Focal adhesion kinase 1 (Homo sapiens) (Q05397 2-1052 limits assumed): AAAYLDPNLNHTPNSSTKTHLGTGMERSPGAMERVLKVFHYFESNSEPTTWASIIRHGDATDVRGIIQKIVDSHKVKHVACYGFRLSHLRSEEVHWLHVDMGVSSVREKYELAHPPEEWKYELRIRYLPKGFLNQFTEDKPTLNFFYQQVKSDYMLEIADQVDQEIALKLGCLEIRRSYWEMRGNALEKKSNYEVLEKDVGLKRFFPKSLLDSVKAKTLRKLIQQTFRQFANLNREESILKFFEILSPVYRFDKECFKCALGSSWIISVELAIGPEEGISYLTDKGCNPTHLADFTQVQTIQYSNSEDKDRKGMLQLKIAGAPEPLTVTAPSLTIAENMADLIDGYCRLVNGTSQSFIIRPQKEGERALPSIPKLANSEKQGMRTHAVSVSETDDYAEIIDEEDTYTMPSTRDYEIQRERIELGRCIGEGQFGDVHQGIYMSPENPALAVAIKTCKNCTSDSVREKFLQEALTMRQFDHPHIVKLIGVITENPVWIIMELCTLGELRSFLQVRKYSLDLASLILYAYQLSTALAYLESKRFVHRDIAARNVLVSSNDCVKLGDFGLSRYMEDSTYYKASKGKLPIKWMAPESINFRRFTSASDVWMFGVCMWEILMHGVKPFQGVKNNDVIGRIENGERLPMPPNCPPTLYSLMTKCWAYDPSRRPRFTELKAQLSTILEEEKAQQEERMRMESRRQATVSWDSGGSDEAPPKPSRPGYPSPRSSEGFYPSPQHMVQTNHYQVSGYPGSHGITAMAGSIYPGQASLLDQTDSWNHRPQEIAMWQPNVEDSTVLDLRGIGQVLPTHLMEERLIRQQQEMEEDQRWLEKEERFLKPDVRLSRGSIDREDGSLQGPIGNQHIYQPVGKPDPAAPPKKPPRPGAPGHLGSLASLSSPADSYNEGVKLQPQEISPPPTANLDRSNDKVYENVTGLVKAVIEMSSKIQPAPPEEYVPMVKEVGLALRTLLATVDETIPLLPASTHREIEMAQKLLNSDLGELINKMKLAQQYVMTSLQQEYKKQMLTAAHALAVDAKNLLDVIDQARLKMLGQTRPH
Chain of Serine/threonine-protein kinase WNK3 (Homo sapiens) (Q9BYP7 whole entry): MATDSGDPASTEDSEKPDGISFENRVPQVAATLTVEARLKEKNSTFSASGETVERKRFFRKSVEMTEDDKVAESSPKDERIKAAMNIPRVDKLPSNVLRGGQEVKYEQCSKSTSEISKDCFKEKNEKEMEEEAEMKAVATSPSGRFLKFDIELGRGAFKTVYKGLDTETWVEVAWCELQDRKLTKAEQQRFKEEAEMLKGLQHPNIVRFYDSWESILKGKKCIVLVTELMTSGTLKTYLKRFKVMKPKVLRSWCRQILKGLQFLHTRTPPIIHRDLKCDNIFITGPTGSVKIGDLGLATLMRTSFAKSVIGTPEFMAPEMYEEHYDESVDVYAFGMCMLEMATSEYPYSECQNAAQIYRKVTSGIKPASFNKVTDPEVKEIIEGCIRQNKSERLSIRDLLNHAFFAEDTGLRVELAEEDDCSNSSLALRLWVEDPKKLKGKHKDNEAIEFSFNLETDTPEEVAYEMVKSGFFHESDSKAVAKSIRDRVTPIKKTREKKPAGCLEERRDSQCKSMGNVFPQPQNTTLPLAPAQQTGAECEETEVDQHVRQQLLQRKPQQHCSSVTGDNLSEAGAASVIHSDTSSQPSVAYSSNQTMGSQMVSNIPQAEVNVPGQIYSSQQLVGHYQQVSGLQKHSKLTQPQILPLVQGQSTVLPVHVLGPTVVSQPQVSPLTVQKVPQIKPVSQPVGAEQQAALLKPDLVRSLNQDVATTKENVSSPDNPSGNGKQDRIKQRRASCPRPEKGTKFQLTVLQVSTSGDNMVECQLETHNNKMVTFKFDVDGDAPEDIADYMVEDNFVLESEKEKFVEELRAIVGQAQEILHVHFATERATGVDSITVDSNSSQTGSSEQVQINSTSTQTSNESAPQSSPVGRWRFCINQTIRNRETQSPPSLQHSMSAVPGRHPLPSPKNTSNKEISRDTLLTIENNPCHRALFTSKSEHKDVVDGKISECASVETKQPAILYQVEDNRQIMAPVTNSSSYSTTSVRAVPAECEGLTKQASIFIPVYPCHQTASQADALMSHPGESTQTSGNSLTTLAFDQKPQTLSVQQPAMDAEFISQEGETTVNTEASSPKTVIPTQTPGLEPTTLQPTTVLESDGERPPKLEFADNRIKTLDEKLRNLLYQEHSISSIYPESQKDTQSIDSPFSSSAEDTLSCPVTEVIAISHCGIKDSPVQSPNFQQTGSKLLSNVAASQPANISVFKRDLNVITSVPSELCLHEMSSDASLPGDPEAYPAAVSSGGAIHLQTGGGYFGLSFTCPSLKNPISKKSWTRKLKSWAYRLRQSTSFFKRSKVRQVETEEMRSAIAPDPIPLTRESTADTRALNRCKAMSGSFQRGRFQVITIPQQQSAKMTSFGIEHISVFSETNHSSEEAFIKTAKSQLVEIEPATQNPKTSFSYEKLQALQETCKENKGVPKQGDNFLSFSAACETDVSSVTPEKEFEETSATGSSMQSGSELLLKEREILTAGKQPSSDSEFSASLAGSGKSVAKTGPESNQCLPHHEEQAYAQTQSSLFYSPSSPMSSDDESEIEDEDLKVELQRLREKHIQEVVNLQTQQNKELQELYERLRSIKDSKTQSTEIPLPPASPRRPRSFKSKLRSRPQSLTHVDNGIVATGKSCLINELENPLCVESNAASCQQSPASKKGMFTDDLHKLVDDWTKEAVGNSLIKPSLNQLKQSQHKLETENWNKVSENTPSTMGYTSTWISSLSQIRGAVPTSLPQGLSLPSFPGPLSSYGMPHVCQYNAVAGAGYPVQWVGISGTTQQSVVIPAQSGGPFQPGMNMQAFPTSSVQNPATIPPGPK
Chain of Cyclin-dependent kinase 11B (Homo sapiens) (P21127 whole entry): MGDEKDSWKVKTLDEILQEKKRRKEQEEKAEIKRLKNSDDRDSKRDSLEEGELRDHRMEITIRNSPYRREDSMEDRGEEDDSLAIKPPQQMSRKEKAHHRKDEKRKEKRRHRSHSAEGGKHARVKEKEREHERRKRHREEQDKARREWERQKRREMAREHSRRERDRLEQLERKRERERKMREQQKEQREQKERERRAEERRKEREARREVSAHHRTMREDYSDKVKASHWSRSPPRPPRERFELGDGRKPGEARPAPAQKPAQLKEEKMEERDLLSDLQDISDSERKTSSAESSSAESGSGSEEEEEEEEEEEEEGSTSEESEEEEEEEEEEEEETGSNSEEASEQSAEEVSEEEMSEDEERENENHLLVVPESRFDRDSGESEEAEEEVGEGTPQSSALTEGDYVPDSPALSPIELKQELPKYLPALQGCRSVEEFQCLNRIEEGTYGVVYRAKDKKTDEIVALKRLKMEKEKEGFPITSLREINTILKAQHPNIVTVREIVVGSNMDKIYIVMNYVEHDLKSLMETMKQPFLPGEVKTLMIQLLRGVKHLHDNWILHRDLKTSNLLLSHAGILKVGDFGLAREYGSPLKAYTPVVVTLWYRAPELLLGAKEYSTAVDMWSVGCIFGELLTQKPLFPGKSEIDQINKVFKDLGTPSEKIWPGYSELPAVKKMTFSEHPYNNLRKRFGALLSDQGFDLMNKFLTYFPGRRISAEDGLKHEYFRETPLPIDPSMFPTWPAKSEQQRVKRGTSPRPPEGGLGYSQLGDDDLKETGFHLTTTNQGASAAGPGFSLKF
Chain of Cyclin-dependent kinase 6 (Homo sapiens) (Q00534 whole entry): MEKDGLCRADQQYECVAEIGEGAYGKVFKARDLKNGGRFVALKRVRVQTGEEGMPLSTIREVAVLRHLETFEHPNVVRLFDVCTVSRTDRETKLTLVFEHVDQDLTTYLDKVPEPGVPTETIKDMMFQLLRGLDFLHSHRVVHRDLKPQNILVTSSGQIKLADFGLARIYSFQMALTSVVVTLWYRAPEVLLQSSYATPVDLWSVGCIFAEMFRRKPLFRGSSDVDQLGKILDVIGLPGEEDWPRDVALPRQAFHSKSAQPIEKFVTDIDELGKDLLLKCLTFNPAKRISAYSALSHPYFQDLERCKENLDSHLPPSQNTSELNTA

Row | SMILES | inhibition [1] [%] | inhibition [2] [%] | inhibition [3] [%] | inhibition [4] [%] | inhibition [5] [%] | inhibition [6] [%] | inhibition [7] [%] | inhibition [8] [%] | inhibition [9] [%] | inhibition [10] [%] | inhibition [11]
1 | CCN1CCN(Cc2ccc(NC(=O)c3ccc(C)c(/C=C/c4cnc5[nH]ccc5c4OC)c3)cc2C(F)(F)F)CC1 | 14.3 | 11.4 | 4.7 | -9.5 | -0.7 | 10.7 | 33.4 | -4.8 | 76.9 | 5.2 | –
2 | CCN1CCN(Cc2ccc(NC(=O)c3ccc(C)c(Oc4ccnc5[nH]ccc45)c3)cc2C(F)(F)F)CC1 | -5.5 | 3.9 | 1 | 6.3 | 17.4 | 7.8 | 16.7 | 40.1 | 90.3 | 11.8 | Active
3 | CNc1cc(Oc2cc(C(=O)Nc3cc(-n4cnc(C)c4)cc(C(F)(F)F)c3)ccc2C)ncn1 | – | – | – | – | – | – | – | – | – | – | inactive
